Measurements: ChEMBL document CHEMBL4017487, “Design and Synthesis of γ- and δ-Lactam M1 Positive Allosteric Modulators (PAMs): Convulsion and Cholinergic Toxicity of an M1-Selective PAM with Weak Agonist Activity” (J Med Chem, 2017)
Numbering of substitutions follows the chain as printed.

Tests used:
Canis familiaris [1] = experiment: Cholinergic toxicity in dog assessed as ataxia at 5 mg/kg, po administered as single dose using spray dried dispersion formulation after 2 hrs; assay type: organism-based, Canis lupus familiaris; conditions: in vivo
Procedure, shortened: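 Dog single oral dose escalation: 1/sex at 5 mg/kg for each formulation; 1 female at 15 mg/kg. Spray-dried dispersion: 23% drug loading with 0.5% methylcellulose and 100 mM citrate buffer. Clinical signs timed in approximate hours postdose; unbound plasma Cmax.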

[2] = Ratio of AUC in rat brain to plasma at 2 mg/kg, po or 0.5 mg/kg, iv administered as single bolus dose; assay type: ADME, organism-based; conditions: read-out: Ratio AUC
Procedure, shortened: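 Brain/plasma ratio computed from AUC of total drug in brain and total drug in plasma.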

Brain = experiment: Unbound brain concentration in scopolamine-induced memory impairment Wistar rat model at 0.32 mg/kg, sc measured at 1.25 hrs post dose by LC-MS/MS analysis; conditions: in vivo
Rattus norvegicus [3] = experiment: Unbound Cmax in rat plasma at 45 mg/kg, po administered as single dose; assay type: ADME, organism-based; conditions: in vivo
Rattus norvegicus [4] = experiment: Unbound AUC (0 to 24 hrs) in rat plasma at 1 mg/kg, po administered as single dose; assay type: ADME, organism-based; conditions: in vivo
Procedure, shortened: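 Rats (3/sex/dose) dosed orally once, 1 or 5 mg/kg as a 0.5% methylcellulose suspension.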

[5] = Ratio of unbound Cmax in dog brain assessed as convulsions at 15 mg/kg, po administered as single dose to unbound brain concentration for agonist activity at muscarinic acetylcholine receptor M1 in C57BL/6 mouse assessed as required to show 2 fold increase in IP1 accumulation in striatum at 1 to 10 mg/kg, sc; assay type: organism-based
Canis familiaris [6] = experiment: Toxicity in dog assessed as death at 5 mg/kg, po administered as single dose using spray dried dispersion formulation after 1 day; assay type: organism-based, Canis lupus familiaris; conditions: in vivo, 24 h
Procedure, shortened: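 Single oral dose in dogs, 1/sex/dose. Spray-dried dispersion formulation: 23% drug loading with 0.5% methylcellulose and 100 mM citrate buffer. Clinical signs were recorded by hours postdose, with animals checked the next morning. Necropsy was performed.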

[7] = molecular target: T1, Muscarinic acetylcholine receptor M1 (Homo sapiens, UniProt P11229); experiment: Activity at human muscarinic acetylcholine receptor M1 expressed in CHO cells assessed as increase in calcium mobilization incubated for 10 mins by Fluo-8-AM dye based FLIPR assay; assay type: cell-based
T1 sequence (P11229 whole entry): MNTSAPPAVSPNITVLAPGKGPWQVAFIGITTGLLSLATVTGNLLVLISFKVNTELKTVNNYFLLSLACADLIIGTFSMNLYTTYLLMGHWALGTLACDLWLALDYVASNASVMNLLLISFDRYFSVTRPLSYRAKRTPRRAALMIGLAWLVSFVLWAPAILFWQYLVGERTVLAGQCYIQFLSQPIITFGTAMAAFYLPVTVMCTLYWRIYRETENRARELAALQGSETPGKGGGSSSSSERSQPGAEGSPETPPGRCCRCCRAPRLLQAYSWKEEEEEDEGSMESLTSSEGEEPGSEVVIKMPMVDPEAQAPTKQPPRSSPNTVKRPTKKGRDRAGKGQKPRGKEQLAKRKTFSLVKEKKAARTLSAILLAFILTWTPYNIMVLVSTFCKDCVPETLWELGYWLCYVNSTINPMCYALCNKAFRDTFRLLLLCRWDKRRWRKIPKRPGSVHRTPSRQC

Plasma = experiment: Unbound plasma concentration in scopolamine-induced memory impairment Wistar rat model at 0.32 mg/kg, sc measured after 1.25 hrs by LC-MS/MS analysis; assay type: ADME, organism-based; conditions: in vivo
Procedure, shortened: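 Rats from a satellite group of the scopolamine (0.32 mg/kg) Morris water maze study, N = 2/dose. Dosed sc as a solution in 20% hydroxypropyl β-cyclodextrin. Compound concentrations measured in plasma only at T = 1.25 h.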

[8] = Half life in dog at 0.5 mg/kg, po administered as single dose; assay type: ADME, organism-based, Canis lupus familiaris; conditions: in vivo
Procedure, shortened: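 Dog, single oral dose of 0.5 mg/kg as a suspension in 0.5% methylcellulose. Half-life taken after the oral dose.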

[9] = molecular target: T2, Muscarinic acetylcholine receptor M1 (Rattus norvegicus, UniProt P08482); experiment: Positive allosteric modulation of muscarinic acetylcholine receptor M1 in Sprague-Dawley rat brain hippocampal slices assessed as increase in carbachol-induced firing rate at CA1 pyramidal neurons after 10 mins by electrophysiology method
T2 sequence (P08482 whole entry): T1 sequence (P11229 whole entry) with A5V, T254S, P309S, R320K, A337G, I413V
Procedure, shortened: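 Rat hippocampal slices; spontaneous action potentials recorded from CA1 pyramidal neurons, read as spike rate. Agonist mode has no carbachol; PAM mode uses an EC20 level of carbachol. Top concentration tested was 3 μM.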

Rattus norvegicus [10] = experiment: Toxicity in rat assessed as unbound Cmax in brain required to show convulsions at 45 mg/kg, po administered as single dose; assay type: organism-based; conditions: in vivo
Rattus norvegicus [11] = experiment: Toxicity in rat assessed as unbound brain concentration at 45 mg/kg, po administered as single dose; assay type: organism-based; conditions: in vivo
[12] = molecular target: T1, Muscarinic acetylcholine receptor M1; experiment: Activity at human muscarinic acetylcholine receptor M1 expressed in CHO cells assessed as increase in acetylcholine-induced calcium mobilization incubated for 10 mins by Fluo-8-AM dye based FLIPR assay; assay type: ADME, cell-based
Procedure, shortened: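 Calcium-mobilization potentiation assay read on a FLIPR plate reader in the presence of an EC20 concentration of ACh. EC50 is the geometric mean of at least three experiments.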

**Q.** With `Cc1cc2c(cc1Cc1ccc(-c3cocn3)cc1)C(=O)N([C@H]1CCOC[C@@H]1O)C2` as the compound, how does the Activity (Canis familiaris [1]) read?
**A.** The Activity was “Toxic”.

**Q.** What about the Kp [2] of the same compound?
**A.** Its Kp is 0.2.

**Q.** And the “Drug uptake(free)” value (Brain)?
**A.** The value was 3.2 nM.

**Q.** And the fCmax (Rattus norvegicus [3])?
**A.** The fCmax was 2.31 to 3.83 µM.

**Q.** What about the fAUC (Rattus norvegicus [4]) of the same compound?
**A.** The fAUC was 1.048 µM·h.

**Q.** What about the selectivity ratio [5] of the same compound?
**A.** Its selectivity ratio is 15.

**Q.** And the Activity (Canis familiaris [6])?
**A.** The Activity was “Toxic”.

**Q.** What about the Kb [7] of the same compound?
**A.** Its Kb is 3 µM.

**Q.** What about the “Cp(f)” value (Plasma) of the same compound?
**A.** Its value is 17 nM.

**Q.** What about the half-life [8] of the same compound?
**A.** Its half-life is 7.3 h.

**Q.** What about the Activity [9] of the same compound?
**A.** Its Activity is “Dose-dependent effect”.

**Q.** What about the fCmax (Rattus norvegicus [10]) of the same compound?
**A.** Its fCmax is 440 nM.

**Q.** And the Drug uptake(free) (Rattus norvegicus [11])?
**A.** The Drug uptake(free) was 460 to 760 nM.

**Q.** What about the KA [12] of the same compound?
**A.** The KA was 1.3 µM.
